Bioassay records deposited in PubChem by several laboratories.
In the library only some 3% were active in any assay of this set; here they are far more common.
UBC13 inh: blocks human UBC13 polyubiquitin chain formation | P61088 | TR-FRET | inhibition, % at 20 µM | hit rate 0.47% among 330,000 | AID 485273; in the data active = inhibition above about 45%, passing the limit was not always enough
UCH37 DUB inh: inhibitors of human deubiquitinating enzyme UCH37; Q9Y5K5; purified proteasome/UCH37, Ub-AMC cleavage fluorescence; inhibition, % (test concentration not listed); hit rate 0.33% among 330,000;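 active = mean inhibition over replicate wells above about 20%, limit read from the data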;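 also: 0% = compound-free wells with enzyme and 100% = wells lacking proteasome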
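Test system – human UCH37 enzyme supplied as purified proteasome complex · Incubation – 30 min preincubation with enzyme, 25 min cleavage at room temperature · Detection – AMC fluorescence from Ub-AMC cleavage, excitation 355 nm, emission 460 nm · Benchmarks – no-proteasome wells (full inhibition) and compound-free wells (no inhibition)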
Apaf1 inhib: human Apaf-1 inhibition; O14727; AID 489030; reconstituted apoptosome caspase-3 activity, DEVD-Rh110 fluorescence; inhibition, % at 20 µM; hit rate 0.71% among 330,000; active = inhibition of at least 40% at 20 µM;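 also: plate controls were DMSO wells for no effect and DEVD-CHO caspase inhibitor wells for full effect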
Target sequence (O14727 whole entry, looked up): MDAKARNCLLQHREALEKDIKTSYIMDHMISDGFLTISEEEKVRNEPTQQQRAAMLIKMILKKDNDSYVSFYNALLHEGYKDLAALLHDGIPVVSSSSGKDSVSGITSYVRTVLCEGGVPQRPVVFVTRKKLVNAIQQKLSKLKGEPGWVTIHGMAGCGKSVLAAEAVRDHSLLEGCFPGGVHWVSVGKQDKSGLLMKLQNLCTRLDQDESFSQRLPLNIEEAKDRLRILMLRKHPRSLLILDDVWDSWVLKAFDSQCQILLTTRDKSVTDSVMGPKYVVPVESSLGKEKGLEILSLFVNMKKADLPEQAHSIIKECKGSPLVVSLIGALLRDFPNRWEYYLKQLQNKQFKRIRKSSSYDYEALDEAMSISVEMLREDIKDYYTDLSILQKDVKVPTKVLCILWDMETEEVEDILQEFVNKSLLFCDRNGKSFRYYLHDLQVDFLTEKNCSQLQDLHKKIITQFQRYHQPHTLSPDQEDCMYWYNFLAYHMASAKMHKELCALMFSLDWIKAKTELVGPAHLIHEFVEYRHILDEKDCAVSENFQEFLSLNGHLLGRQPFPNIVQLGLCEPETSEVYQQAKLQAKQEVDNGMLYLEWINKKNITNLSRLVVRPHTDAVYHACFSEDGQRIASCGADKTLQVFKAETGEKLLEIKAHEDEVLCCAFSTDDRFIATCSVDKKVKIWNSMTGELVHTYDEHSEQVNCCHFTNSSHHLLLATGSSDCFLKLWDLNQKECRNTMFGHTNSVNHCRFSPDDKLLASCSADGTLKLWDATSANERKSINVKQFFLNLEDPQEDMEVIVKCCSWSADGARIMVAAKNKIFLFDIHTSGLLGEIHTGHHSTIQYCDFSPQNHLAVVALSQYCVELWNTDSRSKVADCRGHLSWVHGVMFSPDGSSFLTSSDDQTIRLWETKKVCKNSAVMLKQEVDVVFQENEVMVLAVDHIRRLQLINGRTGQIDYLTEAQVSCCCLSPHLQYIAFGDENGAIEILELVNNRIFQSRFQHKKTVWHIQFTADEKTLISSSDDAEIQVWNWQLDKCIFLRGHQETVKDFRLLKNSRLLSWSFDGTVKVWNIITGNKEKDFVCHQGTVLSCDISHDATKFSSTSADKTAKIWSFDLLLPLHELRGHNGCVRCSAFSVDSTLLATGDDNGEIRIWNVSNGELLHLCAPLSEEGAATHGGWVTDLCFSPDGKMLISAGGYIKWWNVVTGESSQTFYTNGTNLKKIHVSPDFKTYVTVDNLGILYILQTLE
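Material: biochemical Apaf-1 apoptosome reconstitution. Medium: Hepes buffer, pH 7.5. Also added: cytochrome c activation, bis-DEVD rhodamine 110 substrate. Timing: 30 min compound preincubation, 50 min activation, room temperature. Measured by: rhodamine 110 fluorescence at Ex 480/Em 540 nm.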
MEKK3 PB1 HTS: MEKK3-MEK5 PB1 interaction, increase or decrease; Q99759; bead-based flow cytometry, Alexa488-MEK5 binding to MEKK3; actives lie on both sides; 0 = blocked by unlabeled MEK5, 100 = vehicle; binding response (% of control), % at 10 µM; hit rate 1.4% among 290,000;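 active = binding response more than 3 SD above or below the average of its plate-row segment, actives on both sides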;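 also: Alexa488 bead fluorescence after subtracting the streptavidin-only scavenger bead signal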
MEKK2mut PB1 HTS: signal of MEK5 binding to mutant human MEKK2 PB1 domain. percent response, % at 10 µM. hit rate 0.35% among 290,000. bead flow cytometry, Alexa488-MEK5 binding to MEKK2 mutant; in the data active = percent response above about 24%, passing the limit was not always enough
MEKK2 WT-MEK5: raises or lowers MEK5 binding to wildtype human MEKK2 PB1 domain | Q9Y2U5 | bead flow cytometry, Alexa488-MEK5 binding to MEKK2 WT; actives lie on both sides | binding response (% of control), % at 10 µM | hit rate 1.1% among 290,000; in the data active = binding response below about 67% or above about 130%
Apaf-1 inh conf2: Apaf-1 inhibition, single-dose confirmed; shares compounds with Apaf1 inhib; reconstituted apoptosome, caspase-3 DEVD-Rh110 fluorescence; inhibition, % at 20 µM; hit rate 25% among 1,800;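 active = mean inhibition of at least 40% at 20 µM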;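 also: plate controls were DMSO wells for no effect and DEVD-CHO caspase inhibitor control wells for full effect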
Rh110 quench: Rh110 signal interference in Apaf-1 inhibitor counter-screen. shares compounds with Apaf1 inhib. Rh110 fluorescence interference, quenched caspase reaction. activation (fluorescence interference), % at 20 µM. 1,800 tested, under 10 active;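 active = signal rise of 40% or more at 20 µM, treated as a fluorescence artifact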
Apaf1 inh interf: Apaf-1 inhibitor counter-screen fluorescence artifact; AID 588538; fluorescence interference counterscreen, Apaf-1 assay format; 460 tested, under 10 active; IC50, µM; shares compounds with Apaf1 inhib; call rule not given here
UCH37 confirm: confirmation of human UCH37 deubiquitinating enzyme inhibitors. shares compounds with UCH37 DUB inh. Proteasome-bound UCH37, Ub-AMC cleavage fluorescence. inhibition, % at 20 µM. hit rate 27% among 480. AID 624100;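 active = average inhibition over replicates above about 50%, so the earlier screening hit is confirmed, limit read from the data; inactive = the rest, counted as false positives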;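 also: based on cleavage rate fitted by regression over a 30 min kinetic read; 0% = proteasome plus Ub-AMC and 100% = Ub-AMC without proteasome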
* = called active by the depositor; x = no result given.

SMILES	UBC13 inh	UCH37 DUB inh	Apaf1 inhib	MEKK3 PB1 HTS	MEKK2mut PB1 HTS	MEKK2 WT-MEK5	UCH37 confirm	others
CN1CCN(c2ccc([N+](=O)[O-])c3no[n+]([O-])c23)CC1	x	42*	x	119	8	109	29
c1ccc(Cn2ccnc2)cc1	-8	7	14	90	2	97	x
C=C(C)C(Cc1c(OC)ccc(C(=O)/C=C/c2ccc(O)cc2)c1O)OO (stereo not given)	-14	49*	2	x	x	x	19
COc1cc2c(cc1OC)-c1c(OC)c(OC)cc3c1[C@H](C2)N(C)CC3	-169	2	95*	105	2	102	x	Apaf-1 inh conf2=96*;Rh110 quench=7;Apaf1 inh interf=>100
Cc1cccc(-n2c(O)c(/C=N/Nc3nc4c(c(=O)n(C)c(=O)n4C)n3C)c(=O)[nH]c2=S)c1	-26	27*	29	124	1	110	22
COC(=O)C1=C(c2cccc(C#N)c2)C[C@@H]2CC[C@H]1N2C(=O)NCCOc1ccccc1	-1	0	6	x	x	x	x
Cc1cc(C=C2C(=O)NC(=S)NC2=O)c(C)n1C1CCCC1	-52	2	4	106	-3	99	x
O=C1C(=O)c2ccccc2-c2ccccc21	-160	87*	99*	104	3	102	101*	Apaf-1 inh conf2=99*;Rh110 quench=5;Apaf1 inh interf=>100
CN1/C(=C\C=C2C(=O)NC(=O)NC2=O)C(C)(C)c2ccccc21	-133	39*	14	105	-9	103	6
O=C(O)CC1OCC=C2CN3CCC45C6=CC(=O)C(=O)C([N+](=O)[O-])=C6NC4C1C2CC35 (stereo not given)	x	97*	x	95	-4	99	97*
C[C@H]1CCC[C@@H](O)CCCC=Cc2cc(O)cc(O)c2C(=O)O1	x	0	x	x	x	x	x
Cn1c(O)c(C(=O)c2ccccc2)c(=O)n(C)c1=O	-5	42*	-3	98	-5	97	7
COc1ccc(OC)c(C=NOC(=O)Nc2ccc(Cl)cc2)c1	x	-29	x	x	x	x	x
CN(C)/C=C1/C(=O)NC(=O)N(CCNc2ncc(C(F)(F)F)cc2Cl)C1=O	-6	3	3	100	-2	100	x
CC(C)(C)N1C(=O)NC(=O)/C(=C\c2ccc3c(c2)CCN3CCCCl)C1=O	-81	64*	7	91	-6	77	1
CN(C)CCN(CC1CCCN(Cc2ccccc2F)C1)C(=O)Cc1c(F)cccc1F (stereo not given)	7	1	-2	104	10	114	x
COC(=O)C1=C(c2cccc(C#N)c2)C[C@@H]2CC[C@H]1N2C(=O)NCCOc1ccccc1Cl	9	46*	5	x	x	x	7
O=C1NC(=O)C(Nc2ccc(Cl)c(Cl)c2)C(=O)N1	x	59*	x	x	x	x	-2
CC(C)N1CCN(Cc2ccc3c(c2)OCCO3)CC1CCO (stereo not given)	-10	4	2	109	3	106	x
Cc1ccc2c(c1)CC1(CN2C)C(=O)NC(=O)N(CCC2=CCCCC2)C1=O (stereo not given)	-4	35*	7	107	0	100	20
CNP1(NC)=NC(C(F)(F)F)=NC(C(F)(F)F)=N1	-1	1	-11	87	-4	93	x
S=C(NCCc1ccccc1)NCCc1cnc[nH]1	-4	1	2	98	3	100	x
C[C@]12CC[C@@H](O)CC1=CCC1C2CC[C@@]2(C)C1C[C@@H](F)[C@H]2O (stereo not given in full)	x	1	x	x	x	x	x
Cc1ccc(O)c(C(=O)c2cc(C(=O)NCCC(C)C)c(=O)n(CCC(C)C)c2)c1	-14	1	26	102	1	104	x
Cc1nc2c(=O)n(C)c(=O)nc-2n(C)n1	-23	100*	99*	92	4	106	100*	Apaf-1 inh conf2=100*;Rh110 quench=-3;Apaf1 inh interf=>100
O=C(N=Nc1c(O)[nH]c(=O)[nH]c1=O)C1COc2cc3ccccc3cc2O1 (stereo not given)	-5	13	6	100	-13	87	x
